This is a sample that favours compounds with a hit; in the whole collection about 3.5% have one here.
MrgX1 allo act: allosterically activates human MrgX1 receptor signaling. hit rate 0.63% among 310,000. Q96LB2. MrgX1-HEK293, Fluo-4 calcium flux, FDSS; active compounds read high. B-score at 10 µM;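 active means plate-corrected calcium response at least 3 library SD above typical, normal starting fluorescence, not activating the receptor alone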;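 further: compound read alongside a low EC10 to EC30 dose of BAM8-22 agonist; peak minus trough fluorescence over baseline measured at the second addition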
Target sequence (Q96LB2 whole entry, looked up): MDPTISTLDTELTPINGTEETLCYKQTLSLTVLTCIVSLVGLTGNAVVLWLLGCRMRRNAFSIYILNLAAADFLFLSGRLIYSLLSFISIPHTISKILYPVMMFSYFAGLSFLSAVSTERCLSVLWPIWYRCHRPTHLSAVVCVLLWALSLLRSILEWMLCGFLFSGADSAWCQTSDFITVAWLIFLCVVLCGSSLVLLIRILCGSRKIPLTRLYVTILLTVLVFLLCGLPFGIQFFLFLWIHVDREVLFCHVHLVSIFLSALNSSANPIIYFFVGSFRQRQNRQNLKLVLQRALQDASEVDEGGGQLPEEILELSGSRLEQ
MrgX1 agonist: human MrgX1 receptor agonism, primary screen | Q96LB2 | MrgX1-HEK293 cells, Fluo-4 calcium fluorescence, agonist mode; active compounds read high | B-score at 10 µM | hit rate 0.44% among 310,000 | AID 588627;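 active means calcium response B-score plate-corrected fluorescence ratio at least 3 library SD, with starting fluorescence B-score inside 5 SD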
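Material: HEK293 cells stably expressing human MrgX1 receptor | Quantity: 15,000 cells per well | Times: Cells plated overnight, dye loaded 0.5 h 37 °C, 0.5 h room temperature | Measured by: Kinetic Fluo-4 NW fluorescence of intracellular calcium | Control set: Positive and negative controls per plate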
RGS4 inh: human RGS4 inhibition. B-score at 10 µM. hit rate 0.45% among 310,000. HEK293 M3R/RGS4 inducible, Fluo-4 calcium flux; active compounds read high; triggered by carbachol at its EC20;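 active means B-score, a plate-corrected calcium signal, over three deviations above library mean, with baseline fluorescence within five deviations of library mean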;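 further: RGS4 expression induced by doxycycline in cells with stable M3 receptor; B-score is computed from the integrated fluorescence ratio over baseline after carbachol; higher B-score means a larger calcium signal and so more RGS4 inhibition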
Target sequence (P49798 whole entry, looked up): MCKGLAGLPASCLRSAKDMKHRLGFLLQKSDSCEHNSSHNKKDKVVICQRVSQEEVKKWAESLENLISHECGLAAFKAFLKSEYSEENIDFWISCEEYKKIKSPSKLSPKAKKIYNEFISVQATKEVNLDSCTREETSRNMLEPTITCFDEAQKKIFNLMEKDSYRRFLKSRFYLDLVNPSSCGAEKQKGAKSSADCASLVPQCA
RGS4 act: RGS4 potentiation or activation; HEK293 M3R/inducible RGS4, carbachol calcium flux Fluo4; active compounds read low; B-score at 10 µM; hit rate 0.92% among 310,000; AID 463111;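 active means B-score of the integrated calcium signal more than 4 SD below the library mean, with starting fluorescence not abnormally high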;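 further: negative B-score means reduced calcium response which marks RGS4 activation or potentiation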
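Material: M3R-expressing HEK293 line, RGS4 induced by doxycycline | Schedule: Overnight RGS4 induction, 30 min dye load 37 °C, 20 min compound RT | Measured by: Fluo4 fluorescence kinetic imaging of calcium | Read-out: Integrated calcium ratio converted to B score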
MrgX1 antagonist: human MrgX1 receptor antagonism, primary screen | MRGX1-HEK293 calcium flux, Fluo-4, BAM8-22 antagonism; active compounds read low | B-score at 10 µM | hit rate 1.3% among 310,000;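 active means calcium-response B-score plate-corrected more than 3 library SD below zero, starting fluorescence within 5 deviations, no agonist response on first addition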;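 further: peak minus trough fluorescence over baseline after final BAM8-22 challenge near maximal dose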
A number is an active result; - = inactive; . = no result given.

SMILES	MrgX1 allo act	MrgX1 agonist	RGS4 inh	RGS4 act	MrgX1 antagonist
C=CCN1C(=O)/C(=C\C=C2\N(C)c3ccccc3C2(C)C)SC1=S	-	30.7	-	-	-
COc1ccc(C2CC2/C(C)=N/OC(=O)C2CC2)cc1 (stereo unspecified)	-	-	-	-	-
O=C1/C(=C/c2ccc(O)cc2)SC(=S)N1Cc1cccnc1	-	-	-	-	-
CC(=O)c1ccc(OCC(=O)NC2CCS(=O)(=O)C2)cc1 (stereo unspecified)	-	-	-	-	-
FC(F)Oc1ccc(NC(=S)N2CCc3ccccc32)cc1	-	-	-	-	-
N#C/C(=C(/O)CCl)c1nc(-c2ccccc2)cs1	-	-	-	-	-6.09
C#CCN(C#N)c1nc(NCC)nc(NC(C)C)n1	-	-	-	-	-
CCOC(=O)C1CCCN(C(=O)/C(=C/c2ccco2)NC(=O)c2ccccc2)C1 (stereo unspecified)	-	-	-	-7.03	-
CC(CNS(=O)(=O)c1ccccc1)(c1ccccc1)N1CCCCC1 (stereo unspecified)	-	-	-	-	-
CCCCC(=O)NC(=S)Nc1cccc(NC(=O)CC)c1	-	-	-	-	-
Cc1ccc(N=C2C(=O)Nc3ccc(Br)cc32)cc1	-	-	-	-	-
Cc1cccc(C)c1NC(=O)/C(=C/c1ccco1)c1ccccc1	12	-	-	-	-
CCN(CC)Cc1ccccc1Sc1ccccc1	-	-	-	-9.2	-
CC(=O)N1CCN(C2c3cccc4cccc(c34)C2NS(=O)(=O)c2ccccc2)CC1 (stereo unspecified)	-	-	-	-	-
COC(=O)COc1coc(CN2CCN(c3cccc(Cl)c3)CC2)cc1=O	-	-	-	-	-
CCN(CC)c1ccc(C=C2C(=O)OC3(CCCCC3)OC2=O)cc1	-	33	-	-	-
CCOC(=O)Cc1csc(Nc2ccc(Cl)cc2)n1	-	-	-	-	-
COc1ccc(CNCCc2ccc(Cl)cc2)cc1OCc1ccccc1	-	-	-	-	-5.85
CC(C)c1ccc(C(CC(=O)O)NC(=O)c2cccs2)cc1 (stereo unspecified)	-	-	-	-	-
Cc1ccc(CS(=O)(=O)CC(C)(O)c2ccccc2)cc1 (stereo unspecified)	-	-	-	-	-
CC1CCN(c2cc(N)c(Cl)cc2[N+](=O)[O-])CC1	7.3	-	-	-	-
COc1ccccc1C1C=C(c2ccc(C)cc2)Nc2nnnn21 (stereo unspecified)	-	-	-	-	-
Nc1sc(-c2ccccc2)n[n+]1Cc1cccc2cccnc12	-	-	-	-7.1	-4.7
COc1ccc(Cc2nnc(SCC(=O)N(C)CC(=O)Nc3ccc(C)cc3)o2)cc1	-	-	-	-	-4.6
Cc1cccc(NC(=O)CNC(=O)CN2C(=O)NC3(CCCc4ccccc43)C2=O)c1C (stereo unspecified)	-	-	-	-	-
SMILES	MrgX1 allo act	MrgX1 agonist	RGS4 inh	RGS4 act	MrgX1 antagonist
COCCNC(=O)c1ccc(CN2CCc3ccccc3C2)cc1	-	-	-	-	-
COc1cccc(C(=O)N2CCN(CCCc3ccccc3)CC2)c1OC	-	-	.	.	-
CC(=O)NC(Cc1cccc(C)c1)C(=O)NC1CCN(c2ncccc2[N+](=O)[O-])CC1 (stereo unspecified)	-	-	-	-	-4.7
COC(=O)c1ccc2c(c1)C(=O)/C(=C/c1ccc(O)cc1)O2	-	-	-	-	-5.3
CN(C)c1ccc(/C=N/NC(=O)CNC(=O)/C=C/c2ccco2)cc1	-	-	-	-	-
Cc1nc2ccc(NC(=O)Cc3ccc(Br)cc3)cc2s1	-	-	-	-	-
O=C(NCCc1c[nH]c2ccccc12)OCCCCOC(=O)NCCc1c[nH]c2ccccc12	-	-	-	-	-
CC(=O)Nc1ccc(OCCOc2ccc(/C=C3\C(=N)N4N=C(C(C)C)SC4=NC3=O)cc2)cc1	-	32	-	-	-
Cc1nn(-c2ccc(Cl)nn2)c(=O)c2ccccc12	13.9	-	-	-	-
C=CCC(C)(NCc1ccccc1)c1ccc(C)cc1 (stereo unspecified)	7.6	-	-	-	-
Cc1ccc2c(c1)N(CC(=O)N1CCCC1)C(=O)CO2	-	-	-	-	-
CCC(=O)Oc1ccc(C(=O)Nc2c[nH]c(=O)[nH]c2=O)cc1	-	-	-	-	-
Cc1cccc(-n2nc(C(=O)c3ccco3)cc(-c3nc4ccccc4[nH]3)c2=N)c1	-	-	-	-8.1	-
O=C1/C(=C\c2ccco2)CCC/C1=C\c1ccco1	7.6	-	-	-	-
Cc1ccnc(Nc2nc(-c3ccc(O)cc3O)cs2)c1	-	-	-	-	-
OCCOCCN1CCN(C2=Nc3ccccc3Sc3ccccc32)CC1	-	-	-	-	-
CCOc1ccc(NC(=O)NNC(=O)COc2ccc3ccccc3c2)cc1	-	-	-	-	-6.7
Cn1c(N2CCN(C(=O)Nc3ccc(F)cc3)CC2)nc2ccccc21	-	-	-	-	-
COc1ccc(NC(=O)COC(=O)c2ccc(O)cc2)c([N+](=O)[O-])c1	-	-	-	-	-5.5
O=C(c1ccco1)N1N=C(c2cccs2)CC1c1cc([N+](=O)[O-])ccc1O (stereo unspecified)	7.1	-	-	-	-
COc1cc2c(cc1OC)-c1cc(NC3CCCCCC3)nc(=O)n1CC2	-	-	-	-	-6.2
CC(C)OCCCNC(=O)c1cccc(NC(=O)c2ccccc2)c1	-	-	-	-	-
O=C(Oc1ccc(Br)cc1C(=S)N1CCOCC1)c1ccc([N+](=O)[O-])cc1[N+](=O)[O-]	-	-	-	-7.5	-
C/C(=N\NC(=S)NCc1ccccc1)c1ccccc1	-	-	-	-	-
CCOC(=O)c1csc(NNC=O)n1	-	-	-	-	-
SMILES	MrgX1 allo act	MrgX1 agonist	RGS4 inh	RGS4 act	MrgX1 antagonist
Cc1cccc(/C(N)=N/OC(=O)COc2ccc(Cl)cc2)c1	-	-	-	-	-
COc1ccc(NC(=O)c2cc(-c3cccc(OC)c3)on2)cc1	-	-	-	-	-
CC(C)CCNC(=S)Nc1ccc([N+](=O)[O-])cc1	-	-	-	-	-
CC[C@H]1CC2CN3CCc4c([nH]c5c([C@H]6C[C@H]7[C@H](CC)CN(C)[C@@H](Cc8c6[nH]c6ccccc86)[C@H]7C(=O)OC)c(OC)ccc45)C(C(=O)OC)(C2)C13	-	-	8.8	-	-
O=C(Nc1ccc(O)cc1)c1cccc(Oc2ccc([N+](=O)[O-])cc2)c1	-	-	-	-	-5.9
C=CCOc1ccc(/C=C2\SC(=S)N(C(C(=O)O)c3ccccc3)C2=O)cc1 (stereo unspecified)	.	.	-	-9.26	.
